Results: ChEMBL document CHEMBL4689842, “EUbOPEN Chemogenomics Library wave 1” (2021)

Test system: U2OS
Experiment: Multiplex assay against U2OS
Assay type: toxicity, cell-based
Conditions: human
How it was run: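 Cells stained live at seeding with Hoechst33342, BioTracker Green Microtubule Cytoskeleton Dye, MitoTracker Red and Annexin V Alexa Fluor 680 were imaged on a CQ1 microscope at 37°C and 5% CO2 after compound addition. Their classification by CellPathfinder machine-learning gating ran from Hoechst high-intensity objects versus normal cells, to healthy, pyknosed or fragmented nuclei among normal cells, to mitotic or apoptotic among pyknosed cells. Tubulin, mitochondrial-mass and membrane-permeability phenotypes are per cents of healthy-nucleus cells.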

[1] = 12 h, 1 µM, compound concentration 1 uM, replicate 1
[2] = 12 h, 1 µM, compound concentration 1 uM, replicate 2
[3] = 12 h, 10 µM, compound concentration 10 uM, replicate 1
[4] = 12 h, 10 µM, compound concentration 10 uM, replicate 2
[5] = 24 h, 1 µM, compound concentration 1 uM, replicate 1
[6] = 24 h, 1 µM, compound concentration 1 uM, replicate 2
[7] = 24 h, 10 µM, compound concentration 10 uM, replicate 1
[8] = 24 h, 10 µM, compound concentration 10 uM, replicate 2
[9] = 48 h, 1 µM, compound concentration 1 uM, replicate 1
[10] = 48 h, 1 µM, compound concentration 1 uM, replicate 2
[11] = 48 h, 10 µM, compound concentration 10 uM, replicate 1
[12] = 48 h, 10 µM, compound concentration 10 uM, replicate 2

SMILES: CC(C)OC(=O)N1CCC(Oc2ncnc3c2cnn3-c2ccc(S(C)(=O)=O)cc2F)CC1
- Population Apoptotic (%) [1]: 57%
- Population Fragmented Nuclei (%) [1]: 11%
- Population Healthy Nuclei (%) [1]: 80%
- Population Hoechst High Intensity Objects (%) [1]: 6%
- Population Membrane Permeable-Phenotype (%) [1]: 6%
- Population Mitochondria Different-Phenotype (%) [1]: 8%
- Population Mitotic Cells (%) [1]: 42%
- Population Normal (%) [1]: 93%
- Population Pyknosed Nuclei (%) [1]: 7%
- Population Tubulin-Different-Phenotype (%) [1]: 12%
- Total Cell Count [1]: 95
- Population Apoptotic (%) [2]: 33%
- Population Fragmented Nuclei (%) [2]: 5%
- Population Healthy Nuclei (%) [2]: 91%
- Population Hoechst High Intensity Objects (%) [2]: 7%
- Population Membrane Permeable-Phenotype (%) [2]: 4%
- Population Mitotic Cells (%) [2]: 66%
- Population Normal (%) [2]: 92%
- Population Pyknosed Nuclei (%) [2]: 3%
- Population Tubulin-Different-Phenotype (%) [2]: 7%
- Total Cell Count [2]: 97
- Population Apoptotic (%) [3]: 20%
- Population Fragmented Nuclei (%) [3]: 11%
- Population Healthy Nuclei (%) [3]: 77%
- Population Hoechst High Intensity Objects (%) [3]: 6%
- Population Membrane Permeable-Phenotype (%) [3]: 6%
- Population Mitochondria Different-Phenotype (%) [3]: 19%
- Population Mitotic Cells (%) [3]: 79%
- Population Normal (%) [3]: 93%
- Population Pyknosed Nuclei (%) [3]: 11%
- Population Tubulin-Different-Phenotype (%) [3]: 24%
- Total Cell Count [3]: 221
- Population Apoptotic (%) [4]: 18%
- Population Fragmented Nuclei (%) [4]: 5%
- Population Membrane Permeable-Phenotype (%) [4]: 0%
- Population Mitochondria Different-Phenotype (%) [4]: 5%
- Population Mitotic Cells (%) [4]: 81%
- Population Pyknosed Nuclei (%) [4]: 16%
- Population Tubulin-Different-Phenotype (%) [4]: 28%
- Total Cell Count [4]: 72
- Population Apoptotic (%) [5]: 57%
- Population Fragmented Nuclei (%) [5]: 10%
- Population Healthy Nuclei (%) [5]: 83%
- Population Hoechst High Intensity Objects (%) [5]: 6%
- Population Membrane Permeable-Phenotype (%) [5]: 5%
- Population Mitochondria Different-Phenotype (%) [5]: 5%
- Population Mitotic Cells (%) [5]: 42%
- Population Normal (%) [5]: 93%
- Population Pyknosed Nuclei (%) [5]: 6%
- Population Tubulin-Different-Phenotype (%) [5]: 11%
- Total Cell Count [5]: 123
- Population Apoptotic (%) [6]: 50%
- Population Fragmented Nuclei (%) [6]: 4%
- Population Healthy Nuclei (%) [6]: 86%
- Population Hoechst High Intensity Objects (%) [6]: 2%
- Population Mitochondria Different-Phenotype (%) [6]: 4%
- Population Mitotic Cells (%) [6]: 50%
- Population Normal (%) [6]: 97%
- Population Pyknosed Nuclei (%) [6]: 8%
- Population Tubulin-Different-Phenotype (%) [6]: 9%
- Total Cell Count [6]: 116
- Population Apoptotic (%) [7]: 20%
- Population Fragmented Nuclei (%) [7]: 10%
- Population Healthy Nuclei (%) [7]: 79%
- Population Hoechst High Intensity Objects (%) [7]: 4%
- Population Membrane Permeable-Phenotype (%) [7]: 1%
- Population Mitochondria Different-Phenotype (%) [7]: 14%
- Population Mitotic Cells (%) [7]: 79%
- Population Normal (%) [7]: 95%
- Population Pyknosed Nuclei (%) [7]: 10%
- Population Tubulin-Different-Phenotype (%) [7]: 13%
- Total Cell Count [7]: 248
- Population Apoptotic (%) [8]: 33%
- Population Fragmented Nuclei (%) [8]: 5%
- Population Healthy Nuclei (%) [8]: 87%
- Population Hoechst High Intensity Objects (%) [8]: 2%
- Population Mitochondria Different-Phenotype (%) [8]: 2%
- Population Mitotic Cells (%) [8]: 66%
- Population Normal (%) [8]: 97%
- Population Pyknosed Nuclei (%) [8]: 6%
- Population Tubulin-Different-Phenotype (%) [8]: 31%
- Total Cell Count [8]: 93
- Population Apoptotic (%) [9]: 27%
- Population Fragmented Nuclei (%) [9]: 6%
- Population Healthy Nuclei (%) [9]: 83%
- Population Hoechst High Intensity Objects (%) [9]: 4%
- Population Membrane Permeable-Phenotype (%) [9]: 1%
- Population Mitotic Cells (%) [9]: 72%
- Population Normal (%) [9]: 95%
- Population Pyknosed Nuclei (%) [9]: 9%
- Population Tubulin-Different-Phenotype (%) [9]: 5%
- Total Cell Count [9]: 193
- Population Apoptotic (%) [10]: 30%
- Population Fragmented Nuclei (%) [10]: 5%
- Population Healthy Nuclei (%) [10]: 88%
- Population Hoechst High Intensity Objects (%) [10]: 2%
- Population Membrane Permeable-Phenotype (%) [10]: 7%
- Population Mitochondria Different-Phenotype (%) [10]: 10%
- Population Mitotic Cells (%) [10]: 69%
- Population Normal (%) [10]: 97%
- Population Pyknosed Nuclei (%) [10]: 6%
- Population Tubulin-Different-Phenotype (%) [10]: 9%
- Total Cell Count [10]: 199
- Population Apoptotic (%) [11]: 35%
- Population Fragmented Nuclei (%) [11]: 5%
- Population Healthy Nuclei (%) [11]: 82%
- Population Hoechst High Intensity Objects (%) [11]: 2%
- Population Membrane Permeable-Phenotype (%) [11]: 2%
- Population Mitochondria Different-Phenotype (%) [11]: 13%
- Population Mitotic Cells (%) [11]: 64%
- Population Normal (%) [11]: 97%
- Population Pyknosed Nuclei (%) [11]: 11%
- Population Tubulin-Different-Phenotype (%) [11]: 8%
- Total Cell Count [11]: 324
- Population Apoptotic (%) [12]: 40%
- Population Fragmented Nuclei (%) [12]: 3%
- Population Healthy Nuclei (%) [12]: 92%
- Population Hoechst High Intensity Objects (%) [12]: 1%
- Population Mitochondria Different-Phenotype (%) [12]: 12%
- Population Mitotic Cells (%) [12]: 60%
- Population Normal (%) [12]: 98%
- Population Pyknosed Nuclei (%) [12]: 3%
- Population Tubulin-Different-Phenotype (%) [12]: 37%
- Total Cell Count [12]: 157
